Where two headings read alike, the source gives them in different places.
Tests used:
[1] = system: EOCs that are gBRCAwt but HRD positive and platinum resistant; conditions: gBRCAwt but HRD positive and platinum resistant EOC; QUADRA study; cited from earlier work
[2] = Pharmacokinetics: steady state Cmax of alpelisib and olaparib; assay type: in vivo, human; conditions: combination; for Effect of the other drug's dosing on Cmax: dose levels 0-3; for Steady state Cmax compared with monotherapy: day 8, 2 hours post dosing
Summary of the method: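 Blood sampled for alpelisib and olaparib levels on cycle 1 day 1 (time 0) and on days 8 and 15 at 0, 1, 2, 4 and 8 h after dosing both agents. Patients took oral alpelisib once daily and olaparib tablets twice daily, continuously on 28-day cycles, at alpelisib 200–300 mg with olaparib 100–200 mg.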

[3] = system: patients with recurrent EOC or BC; experiment: Phase 1b 3+3 dose escalation: DLTs, MTD and RP2D; assay type: in vivo, human
Summary of the method: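 Classic 3+3 design with continuous 28-day cycles: oral alpelisib q.d. plus olaparib tablets b.i.d. Levels were 250/100 mg, 250/200 mg, 300/200 mg and 200/200 mg. Escalation followed 0/3 or 1/6 DLTs in cycle 1, graded by CTCAE v4.03. DLTs were prespecified grade ≥3 treatment-related toxicities. Monitoring was weekly in cycles 1–2, then day 1 of each cycle. Six EOC patients were then expanded at the MTD.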

EOC patients = conditions: cited from earlier work
patients = conditions: olaparib monotherapy, SOLO1 study; cited from earlier work

In the case of `NC(=O)c1cccc2cn(-c3ccc([C@@H]4CCCNC4)cc3)nc12` [niraparib], the Response to monotherapy [1] is listed as 10%.

In the case of `O=C(c1cc(Cc2n[nH]c(=O)c3ccccc23)ccc1F)N1CCN(C(=O)C2CC2)CC1` [olaparib], the “Dose proportionality of drug exposure” value [2] is reported as “increasing proportionally with increasing dose”, the “Effect of the other drug's dosing on Cmax” value [2] is reported as “unaffected by alpelisib dosing” and the “Steady state Cmax compared with monotherapy” value [2] is reported as “comparable to values when testing these agents as monotherapy”. For the same compound, the “MTD and RP2D, olaparib dose” value ([3]; orally twice daily (tablet), combined with alpelisib 200 mg once daily) was 200 mg, the “Objective response rate expected from monotherapy” value (EOC patients; BRCAwt, platinum-resistant ovarian carcinomas, no ref given) was 4–5% and the ORR as monotherapy (EOC patients; gBRCAwt / BRCAwt platinum resistant patients) was ~ 5%. For the same compound, the “Expected response rate of monotherapy” value (EOC patients; platinum resistant gBRCAmut EOC) was 28%, the “Expected response rate of monotherapy” value (EOC patients; platinum resistant gBRCAwt EOC) was ~ 5% and the “Expected response rate of monotherapy” value (EOC patients; platinum sensitive gBRCAmut EOC) was ≥ 60%. The “Expected response rate of monotherapy” value (EOC patients; platinum sensitive gBRCAwt EOC) was 50%, the “Fatigue, share of patients” value (patients) was 63% and the “Nausea, share of patients” value (patients) was 77%. For the same compound, the “Vomiting, share of patients” value (patients) was 40%.

In the case of `Cc1nc(NC(=O)N2CCC[C@H]2C(N)=O)sc1-c1ccnc(C(C)(C)C(F)(F)F)c1` [alpelisib], the “Dose proportionality of drug exposure” value [2] is reported as “increasing proportionally with increasing dose”, the “Effect of the other drug's dosing on Cmax” value [2] is reported as “unaffected by olaparib dosing” and the “Steady state Cmax compared with monotherapy” value [2] is reported as “comparable to values when testing these agents as monotherapy”. The “MTD and RP2D, alpelisib dose” value ([3]; orally once daily, combined with olaparib 200 mg twice daily) was 200 mg.

From article PMC7025391 (The Lancet. Oncology, 2019)
